Molecular target: Human immunodeficiency virus type 1 reverse transcriptase (Human immunodeficiency virus 1, UniProt Q72547)
Experiment: Inhibition of HIV1 reverse transcriptase after 1 hr by ELISA
Outline: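 Commercial colorimetric RT kit; template/primer complex, biotin- and DIG-labelled dNTPs and RT enzyme in lysis buffer, with or without inhibitor, incubated 1 h at 37 °C. Product captured on streptavidin-coated plate, washed, probed with anti-DIG-peroxidase, then ABTS substrate added; absorbance read at 405 nm.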

Row | IC50 [µM] | SMILES
1 | 2.01 | Cc1nc(N2C(=O)CSC2c2c(F)cccc2Cl)nc(C)c1CCC#N (stereo unspecified)
2 | 0.85 | CCCc1c(C)nc(N2C(=O)CSC2c2c(F)cccc2Cl)nc1C (stereo unspecified)
3 | 0.23 | CCc1c(C)nc(N2C(=O)CSC2c2c(F)cccc2Cl)nc1C (stereo unspecified)
4 | 0.83 | Cc1nc(N2C(=O)CSC2c2c(Cl)cccc2Cl)nc(C)c1C (stereo unspecified)
5 | 16 | CCCCc1c(C)nc(N2C(=O)CSC2c2c(F)cccc2Cl)nc1C (stereo unspecified)
6 | 9.82 | Cc1nc(N2C(=O)CSC2c2c(Cl)cccc2Cl)nc(C)c1Br (stereo unspecified)
7 | 74.4 | CCCCCc1c(C)nc(N2C(=O)CSC2c2c(Cl)cccc2Cl)nc1C (stereo unspecified)
8 | 4.29 | CCCCc1c(C)nc(N2C(=O)CSC2c2c(Cl)cccc2Cl)nc1C (stereo unspecified)
9 | 16.1 | CCCCCc1c(C)nc(N2C(=O)CSC2c2c(F)cccc2Cl)nc1C (stereo unspecified)
10 | 0.26 | CCc1c(C)nc(N2C(=O)CSC2c2c(Cl)cccc2Cl)nc1C (stereo unspecified)
11 | 1.52 | Cc1nc(N2C(=O)CSC2c2c(F)cccc2Cl)nc(C)c1Br (stereo unspecified)
12 | 1.22 | C=CCc1c(C)nc(N2C(=O)CSC2c2c(Cl)cccc2Cl)nc1C (stereo unspecified)
13 | 2.92 | C=CCc1c(C)nc(N2C(=O)CSC2c2c(F)cccc2Cl)nc1C (stereo unspecified)
14 | 0.77 | CCCc1c(C)nc(N2C(=O)CSC2c2c(Cl)cccc2Cl)nc1C (stereo unspecified)
15 | 1.02 | Cc1nc(N2C(=O)CSC2c2c(Cl)cccc2Cl)nc(C)c1CCC#N (stereo unspecified)
16 | 0.38 | Cc1nc(N2C(=O)CSC2c2c(F)cccc2Cl)nc(C)c1C (stereo unspecified)
